According to ChEMBL document CHEMBL1268860, “Revision of the Structures of 1,5-Dihydroxy-3,8-epoxyvalechlorine, Volvaltrate B, and Valeriotetrate C from Valeriana jatamansi and V. officinalis” (J Nat Prod, 2010):

Key:
Type in all cases: functional, cell-based
[1] = system: A549; test: Cytotoxicity against human A549 cells after 24 hrs by MTT assay; details: A549, 24 h
Outline: (§1)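 Cell lines from ATCC, seeded at 3000 cells per well and left 24 h before exposure to a range of compound concentrations. After 24 h of exposure, MTT was added and the plates were incubated another 24 h. Viability was read as absorbance at 570 nm, and IC50 values were calculated from these readings. Paclitaxel served as the positive control.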

[2] = Cytotoxicity against human PC3M cells after 24 hrs by MTT assay; details: PC-3M; outline: as §1
[3] = system: HCT-8; test: Cytotoxicity against human HCT8 cells after 24 hrs by MTT assay; details: HCT-8, 24 h; outline: as §1
[4] = system: Bel-7402; test: Cytotoxicity against human Bel7402 cells after 24 hrs by MTT assay; details: Bel-7402, 24 h; outline: as §1

| SMILES | IC50 [1] [µM] | IC50 [2] [µM] | IC50 [3] [µM] | IC50 [4] [µM] |
| --- | --- | --- | --- | --- |
| C=C1[C@H]2O[C@H](OC)[C@@H]3[C@](CCl)(O2)[C@@H](OC(C)=O)C[C@]13O | > 10 | > 10 | > 10 | > 10 |
| CC(=O)O[C@H]1C[C@]2(O)C(COC(=O)[C@H](OC(=O)CC(C)C)C(C)C)=CO[C@@H](OC(=O)CC(C)C)[C@@H]2[C@@]1(O)CCl [VOLVALTRATE B] | 8.5 | 2 | 3.2 | 6.1 |
| C=C1[C@H]2O[C@@H](O)[C@@H]3[C@](CCl)(O2)[C@@H](OC(C)=O)C[C@]13O | > 10 | > 10 | > 10 | > 10 |
| C=C1[C@H]2O[C@H](OCC)[C@@H]3[C@](CCl)(O2)[C@@H](OC(C)=O)C[C@]13O | > 10 | > 10 | > 10 | > 10 |
| C=C1[C@H]2O[C@@H](OC)[C@@H]3[C@](CCl)(O2)[C@@H](OC(C)=O)C[C@]13O | > 10 | > 10 | > 10 | > 10 |
| C=C1[C@H]2O[C@@H](OCC)[C@@H]3[C@](CCl)(O2)[C@@H](OC(C)=O)C[C@]13O | > 10 | > 10 | > 10 | > 10 |
